# A selection: hits, their analogues and other compounds. The true share with any hit is near 2.3%.
# TAAR1 antagonist = human TAAR1 antagonism; CHO RD-HGA16 TAAR1, Fluo-8 calcium fluorescence, antagonist; inhibition, % at 3 µM; 360,000 compounds, 1.5% hits; AID 624466;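 active = inhibition above a per-plate cutoff, the mean inhibition of test compounds on that plate plus 3 SD, cut at about 49% in these data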;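 note: 0% = DMSO plus EC80 beta-PEA response and 100% = DMSO alone without agonist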
# Target sequence (Q96RJ0 whole entry, looked up): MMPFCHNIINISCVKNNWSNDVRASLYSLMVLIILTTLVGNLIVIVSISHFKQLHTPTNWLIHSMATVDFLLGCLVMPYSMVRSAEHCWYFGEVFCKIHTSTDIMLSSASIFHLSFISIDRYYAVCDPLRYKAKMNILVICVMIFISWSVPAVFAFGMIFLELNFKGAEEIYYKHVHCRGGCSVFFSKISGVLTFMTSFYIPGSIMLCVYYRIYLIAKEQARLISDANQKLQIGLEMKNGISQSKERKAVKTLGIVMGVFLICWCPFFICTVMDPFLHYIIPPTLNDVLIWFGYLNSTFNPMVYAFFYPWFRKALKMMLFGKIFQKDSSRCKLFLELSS
#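 Test system: CHO RD-HGA16 cells bearing hTAAR1 | Reagent: β-PEA, EC80 | Compound dosing: 3 µM, single point | Schedule: Dye loading 75 min at 37 °C, then 30 min room temperature | Signal: Calcium fluorescence with Fluo-8 | Evaluation: Percent inhibition of PEA-evoked calcium signal, max/basal emission ratio | Control set: DMSO-only wells and EC80 β-PEA-stimulated wells | Repeats: Singlicate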
# V1aR counter = activates human V1a receptor in oxytocin agonist counter-screen; CHO-V1R cells, Fluo-8 calcium fluorescence, agonist mode; 0% DMSO, 100% 3 nM vasopressin; activation, % at 3 µM; AID 2797; 320,000 compounds, 0.25% hits;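 active = activation above the mean activation of all tested compounds plus 3 SD, per screening run, cut at about 20% in these data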;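 note: signal is peak over basal fluorescence ratio across a 100 second FLIPR read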
# OXTR ag = activates the human oxytocin receptor. activation, % at 3 µM. CHO-OTR cells, Fluo-8 calcium fluorescence; normalized: DMSO 0%, oxytocin 100%. P30559. 320,000 compounds, 0.32% hits;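 active = activation above the mean of all tested compounds plus 3 SD, cutoff set per screening run, cut at about 20% in these data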;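 note: peak over basal fluorescence ratio from a 100 s FLIPR kinetic read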
# TAAR1 ag = agonists of human TAAR1. CHO RD-HGA16 TAAR1, Fluo-8 calcium fluorescence; vehicle wells 0%, saturating PEA agonist 100%. 360,000 compounds, 0.99% hits. activation, % at 3 µM. AID 624467. Q96RJ0;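 active = activation above the mean activation of all test compounds in the run plus 3 SD, cut at about 38% in these data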
#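 Test system: RD-HGA16 (CHO) cells co-expressing Gα16 and hTAAR1 | Doses: Single dose, 3 µM | Schedule: 17-24 h seeding, 75 min 37 °C dye, 30 min RT | Evaluation: % activation from peak over basal fluorescence ratio, DMSO-to-PEA scaled | Technique: Kinetic Fluo-8 calcium fluorescence | Benchmarks: Low control DMSO, high control PEA (EC100)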
# OXTR potentiate = potentiators of human oxytocin receptor | 320,000 compounds, 0.061% hits | CHO-OTR cells, Fluo-8 calcium fluorescence, potentiator mode; 0% = oxytocin EC15, 100% = EC100 | P30559 | AID 2445 | activation, % at 3 µM;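 active = activation above that plate's cutoff, the mean activation of tested compounds plus 3 SD, cut at about 6.6% in these data, passing the limit was not always enough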;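 note: 100% uses oxytocin at 75 nM as the full agonist control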
#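 assay system = CHO-OTR cells, human receptor | schedule = compound 6 min at room temperature before oxytocin, 100 s read | detection = Fluo-8 intracellular calcium fluorescence, ex 470-495, em 515-575 nm | evaluation = normalized max/min fluorescence ratio, % activation | control set = EC15 oxytocin alone as 0%, 75 nM oxytocin (EC100) as 100%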
# Active calls of the source: *; . = no result shown.
SMILES,TAAR1 antagonist,V1aR counter,OXTR ag,TAAR1 ag,OXTR potentiate
CC(C)(C)OC(=O)N1CCC(C(=O)Nc2ccc(C(=O)NCCc3ccccc3)cc2)CC1,44,.,.,31,.
Cc1cccc(-c2nnc(-c3ccc4ccccc4c3)o2)c1,9,.,.,2,.
c1ccc(-c2nnc(OCC3CCCO3)c3ccccc23)cc1 (stereo not drawn),17,0,-2,12,-3
O=C(COC(=O)c1n[nH]c2ccccc12)NC(=O)NC1CCCCC1,-7,9,9,44*,-11
CCc1c(C#N)c(SCCC(=O)Nc2cccc(OC)c2)nc2c1C(=O)CC(C)(C)C2,58*,1,-1,17,-13
CN(Cc1nc2ccccc2c(=O)[nH]1)C(=O)c1cc(-c2ccc(Br)cc2)nc2ccccc12,50*,.,.,3,.
CC(=O)c1ccc(Nc2nc(C(N)Cc3ccc(C(F)(F)F)cc3)cs2)cc1 (stereo not drawn),36,.,.,52*,.
Nc1c(C(=O)NCc2ccccc2)nnn1Cc1ccc(F)cc1,6,15,16,41*,-11
Fc1ccc(-c2nc3ccccn3c2NCc2ccc3c(c2)OCO3)cc1,17,0,-2,8,-3
CCCCNc1nc(NCc2ccccc2)nc2ccccc12,92*,.,.,78*,.
O=C(NNC(=S)NCc1ccccc1)c1ccc(Br)cc1,-8,3,0,1,-10
COC(=O)c1cccc2c([N+](=O)[O-])c(NC(C)=O)cc(C(=O)OC)c12,-2,.,.,0,.
O=C(COc1ccccc1F)Nc1ccccc1C(=O)NC1CC1,52*,2,-1,7,-2
CC1=CC(C)(C)N(C(=O)CCl)c2cc(C)ccc21,-13,-1,-2,0,-7
Cc1cc(NC(=O)c2ccc3sc([C@@H]4O[C@H](CO)[C@H](O)[C@H](O)[C@H]4O)nc3c2)no1,-19,.,.,1,.
O=C(CSc1ccc(Cl)cc1)Nc1ccc(NC(=O)c2ccco2)cc1,4,1,2,2,-1
Cc1cc(NS(=O)(=O)c2ccc(NC(=S)NC(=O)c3ccccc3)cc2)no1,3,1,1,-1,7
Cc1nc(Cl)c(C(=O)NC(=O)Nc2cccc(C(F)(F)F)c2)c(C)c1[N+](=O)[O-],29,9,14,42*,-17
COC(=O)[C@]12CCCCC=C1N(CCc1ccc(OC)c(OC)c1)C(=O)[C@H](CC(=O)N1CCCCC1)C2,52*,.,.,12,.
CCCN(C(=O)CCc1cn(CCC)c2ccccc12)c1ccc(N(C)c2ccccn2)cc1,27,.,.,0,.
COc1ccc(-c2cnc3c(NC(C)=O)cc(-c4ccccc4OC)cn23)cc1OC,52*,.,.,7,.
O=C1NC[C@H](c2ccccc2)OC(=O)[C@@H](Cc2ccc(F)cc2)C/C=C\C[C@H]1CC(=O)N(CCO)Cc1ccccc1,81*,2,2,49*,-11
CC(=O)Nc1cccc(NC(=O)c2cc(-c3cccnc3)nc3ccc(Br)cc23)c1,62*,1,4,21,-11
COc1cc(C(=O)OCC(=O)N2c3ccccc3NC(=O)C2(C)C)ccc1OCC(C)C,67*,-1,-1,14,-14
C[C@@H]1ON(C)[C@H]2C[C@H]3c4[nH]c5c(-c6ccccc6)cccc5c4CCN3C[C@@H]12,-7,.,.,5,.
SMILES,TAAR1 antagonist,V1aR counter,OXTR ag,TAAR1 ag,OXTR potentiate
COc1ccc2cc(C(=O)C3CCCN(Cc4cnc(N5CCOCC5)s4)C3)ccc2c1 (stereo not drawn),7,4,2,40*,-6
CCN(CC)c1ccc(S(=O)(=O)N2CCOCC2)cc1NC(=O)CN1C(=O)NC2(CCC(C)CC2)C1=O (stereo not drawn),7,0,-1,-2,4
N=C(N)SCc1cn(-c2ccccc2)nc1-c1ccc(Br)cc1,47,.,.,79*,.
c1csc(CNc2ccn3nc(-c4ccc(OCCN5CCOCC5)cc4)cc3n2)c1,33,.,.,29,.
CC1Nc2ncnc(N3CCc4ccccc4C3)c2N(Cc2ccccc2)C1=O (stereo not drawn),-10,.,.,39*,.
COc1ccc([C@H]2CC(=O)C=C(c3ccc(F)cc3OCc3ccccc3)C2)cc1,52*,1,3,17,-7
O=C(NCc1ccc(Cl)cc1)c1ccc2ccccc2n1,4,1,0,2,-3
CCCCNC(=O)C1(C)CCN1C(=O)CSc1ccccc1 (stereo not drawn),-10,.,.,-1,.
Cc1ccsc1CN(C)C(=O)CCc1nnc(COc2ccccc2)o1,-10,0,3,8,-3
O=C1N[C@@H](c2ccccc2)COC(=O)[C@@H](Cc2ccc(F)cc2)C/C=C\C[C@@H]1CC(=O)N(CCO)Cc1ccccc1,77*,36*,43*,39*,-11
CC(C)C[C@H]1CN=C(Nc2ccccc2)N1CCc1cccc(F)c1,.,73*,51*,.,-10
Cc1nc2sccn2c(=O)c1S(=O)(=O)Nc1ccc(N2CCN(S(C)(=O)=O)CC2)cc1,60*,4,3,21,-8
COc1ccc(-c2cc(C(=O)NCCc3ccc(S(N)(=O)=O)cc3)c3ccccc3n2)cc1,54*,1,0,8,-6
CN(C(=O)COC(=O)CSc1ccc([N+](=O)[O-])cc1)c1ccccc1,51*,3,2,1,-8
CC1=NN(C(N)=S)C(=O)C1N=Nc1c(C)cc(C)cc1C (stereo not drawn),-7,-2,-2,3,-10
c1ccc(-c2csc3ncnc(NCc4ccccn4)c23)cc1,53*,4,4,11,-3
COc1ccnc(Oc2ccc(F)cc2)c1C(=O)N/C=N/OCc1ccc(F)cc1,19,15,16,49*,-9
Cc1cccc(C)c1NC(=O)CNc1ccccc1,-12,1,2,2,1
COc1ccc(CCNc2ncnc3c2oc2ccccc23)cc1OC,61*,10,9,12,-17

# Screening data: PubChem BioAssay, The Scripps Research Institute Molecular Screening Center
